Source: ChEMBL document CHEMBL5653622 (Oncotarget, 2016)
Activity calls are given as the source filed them. The calls are words filed in the database; no cut-off is given here.

Legend:
[1] = biological target: Serine/threonine-protein kinase TAO1 (Homo sapiens) (UniProt Q7L7X3); assay: Inhibition of human TAO1 assessed as remaining activity at 10 uM in presence of ATP by radiometric kinase assay relative to control
[2] = biological target: Inhibitor of nuclear factor kappa-B kinase subunit beta (Homo sapiens) (UniProt O14920); assay: Inhibition of human IKKb assessed as remaining activity at 10 uM in presence of ATP by radiometric kinase assay relative to control
[3] = biological target: Homeodomain-interacting protein kinase 2 (Homo sapiens) (UniProt Q9H2X6); assay: Inhibition of human HIPK2 assessed as remaining activity at 10 uM in presence of ATP by radiometric kinase assay relative to control
Homeodomain-interacting protein kinase 2 (Homo sapiens), sequence (Q9H2X6 whole entry, looked up): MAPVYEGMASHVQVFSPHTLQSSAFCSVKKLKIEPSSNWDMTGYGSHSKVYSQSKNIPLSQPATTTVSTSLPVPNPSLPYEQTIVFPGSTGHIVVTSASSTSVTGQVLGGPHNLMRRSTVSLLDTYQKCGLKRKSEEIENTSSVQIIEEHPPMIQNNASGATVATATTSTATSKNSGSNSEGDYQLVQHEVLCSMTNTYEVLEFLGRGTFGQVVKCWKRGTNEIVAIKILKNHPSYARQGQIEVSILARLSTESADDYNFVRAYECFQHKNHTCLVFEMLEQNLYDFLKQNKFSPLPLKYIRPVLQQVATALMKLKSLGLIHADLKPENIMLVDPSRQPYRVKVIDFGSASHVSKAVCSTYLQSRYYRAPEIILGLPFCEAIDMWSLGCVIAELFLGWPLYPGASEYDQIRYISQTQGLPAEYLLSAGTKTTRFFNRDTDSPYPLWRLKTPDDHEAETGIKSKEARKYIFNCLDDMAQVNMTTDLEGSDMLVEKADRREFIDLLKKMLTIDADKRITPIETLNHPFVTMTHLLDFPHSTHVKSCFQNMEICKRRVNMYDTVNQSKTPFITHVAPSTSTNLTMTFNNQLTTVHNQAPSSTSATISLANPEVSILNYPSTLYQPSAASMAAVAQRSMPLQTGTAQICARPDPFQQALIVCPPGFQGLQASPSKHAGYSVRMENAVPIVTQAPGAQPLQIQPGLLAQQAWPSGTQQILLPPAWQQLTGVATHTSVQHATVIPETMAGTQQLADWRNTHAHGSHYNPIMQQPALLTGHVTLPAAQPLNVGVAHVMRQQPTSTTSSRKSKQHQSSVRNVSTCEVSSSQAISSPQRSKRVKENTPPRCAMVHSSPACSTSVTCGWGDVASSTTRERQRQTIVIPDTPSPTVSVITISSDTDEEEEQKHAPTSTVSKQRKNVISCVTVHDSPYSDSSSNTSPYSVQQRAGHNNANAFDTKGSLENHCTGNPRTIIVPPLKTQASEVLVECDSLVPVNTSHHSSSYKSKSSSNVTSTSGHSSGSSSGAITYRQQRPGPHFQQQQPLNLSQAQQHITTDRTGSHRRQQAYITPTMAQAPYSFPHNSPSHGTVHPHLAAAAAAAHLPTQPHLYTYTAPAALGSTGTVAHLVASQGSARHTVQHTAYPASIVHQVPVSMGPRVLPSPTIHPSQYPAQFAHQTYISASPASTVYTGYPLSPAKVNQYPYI

Mus musculus = assay: In vivo inhibition of CHK1 in CRTac:Ncr-Fox1 athymic mouse xenografted with human Calu-6 cells assessed as enhanced phosphorylation CHK1 at […] on 150 mg/kg, po in presence of gemcitabine and carboplatin by Western blotting analysis; format: functional, organism-based
In short: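 Female CRTac:Ncr-Fox1(nu) athymic mice carried s.c. Calu6 xenografts. Tumors were taken 6h after the last inhibitor dose, lysed in CHAPS buffer, and immunoblotted with GAPDH as loading control.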

[4] = AUC (0 to infinity) in BALB/C mouse spleen at 10 mg/kg, po by LC/MS-MS analysis; format: ADME, organism-based
[5] = biological target: MAP kinase-interacting serine/threonine-protein kinase 1 (Homo sapiens) (UniProt Q9BUB5); assay: Inhibition of human MNK1 assessed as remaining activity at 10 uM in presence of ATP by radiometric kinase assay relative to control
[6] = biological target: Mitogen-activated protein kinase 9 (Homo sapiens) (UniProt P45984); assay: Inhibition of human JNK2 assessed as remaining activity at 10 uM in presence of ATP by radiometric kinase assay relative to control
Mitogen-activated protein kinase 9 (Homo sapiens), sequence (P45984 whole entry, looked up): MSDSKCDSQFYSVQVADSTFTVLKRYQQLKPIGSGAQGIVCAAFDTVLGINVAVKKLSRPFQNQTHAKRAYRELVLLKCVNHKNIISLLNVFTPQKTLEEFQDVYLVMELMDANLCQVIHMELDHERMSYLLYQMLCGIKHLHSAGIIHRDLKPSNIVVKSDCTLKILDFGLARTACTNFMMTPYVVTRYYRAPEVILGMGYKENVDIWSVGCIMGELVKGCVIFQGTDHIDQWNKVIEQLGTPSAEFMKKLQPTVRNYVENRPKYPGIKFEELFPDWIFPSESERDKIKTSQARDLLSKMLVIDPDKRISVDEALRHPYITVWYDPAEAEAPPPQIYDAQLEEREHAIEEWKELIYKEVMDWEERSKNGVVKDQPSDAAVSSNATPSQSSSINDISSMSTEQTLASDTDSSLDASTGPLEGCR

HT-29 [7] = assay: Induction of cell cycle arrest in human HT-29 cells assessed as accumulation of cells at G0/G1 phase at 0.5 uM incubated for 24 hrs by BrdU and PI staining based flow cytometry analysis; format: functional
In short: (§1)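 HT29 cells exposed for 24h, stained with bromodeoxyuridine and propidium iodide, and cell-cycle distribution measured by flow cytometry.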

[8] = biological target: Tau-tubulin kinase 1 (Homo sapiens) (UniProt Q5TCY1); assay: Inhibition of human TTBK1 assessed as remaining activity at 10 uM in presence of ATP by radiometric kinase assay relative to control
[9] = biological target: Phosphorylase b kinase gamma catalytic chain, skeletal muscle/heart isoform (Homo sapiens, UniProt Q16816); assay: Inhibition of PHKG1 (unknown origin) by FRET based Z-LYTE kinase assay
[10] = biological target: Mitogen-activated protein kinase 14 (Homo sapiens) (UniProt Q16539); assay: Inhibition of human p38a MAPK assessed as remaining activity at 10 uM in presence of ATP by radiometric kinase assay relative to control
Mitogen-activated protein kinase 14 (Homo sapiens), sequence (Q16539 whole entry): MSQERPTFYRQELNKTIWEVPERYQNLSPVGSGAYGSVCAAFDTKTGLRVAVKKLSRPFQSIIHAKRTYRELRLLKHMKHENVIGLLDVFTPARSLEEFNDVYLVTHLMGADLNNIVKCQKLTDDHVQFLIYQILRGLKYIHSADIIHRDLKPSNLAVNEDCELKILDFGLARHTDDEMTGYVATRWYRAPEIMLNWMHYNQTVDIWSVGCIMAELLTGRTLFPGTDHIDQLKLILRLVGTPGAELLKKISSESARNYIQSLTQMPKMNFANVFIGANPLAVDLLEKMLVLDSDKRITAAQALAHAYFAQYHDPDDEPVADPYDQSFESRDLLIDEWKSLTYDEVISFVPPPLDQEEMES

[11] = biological target: Dual specificity protein kinase TTK (Homo sapiens) (UniProt P33981); assay: Inhibition of human TTK assessed as remaining activity at 10 uM in presence of ATP by radiometric kinase assay relative to control
Dual specificity protein kinase TTK (Homo sapiens), sequence (P33981 whole entry): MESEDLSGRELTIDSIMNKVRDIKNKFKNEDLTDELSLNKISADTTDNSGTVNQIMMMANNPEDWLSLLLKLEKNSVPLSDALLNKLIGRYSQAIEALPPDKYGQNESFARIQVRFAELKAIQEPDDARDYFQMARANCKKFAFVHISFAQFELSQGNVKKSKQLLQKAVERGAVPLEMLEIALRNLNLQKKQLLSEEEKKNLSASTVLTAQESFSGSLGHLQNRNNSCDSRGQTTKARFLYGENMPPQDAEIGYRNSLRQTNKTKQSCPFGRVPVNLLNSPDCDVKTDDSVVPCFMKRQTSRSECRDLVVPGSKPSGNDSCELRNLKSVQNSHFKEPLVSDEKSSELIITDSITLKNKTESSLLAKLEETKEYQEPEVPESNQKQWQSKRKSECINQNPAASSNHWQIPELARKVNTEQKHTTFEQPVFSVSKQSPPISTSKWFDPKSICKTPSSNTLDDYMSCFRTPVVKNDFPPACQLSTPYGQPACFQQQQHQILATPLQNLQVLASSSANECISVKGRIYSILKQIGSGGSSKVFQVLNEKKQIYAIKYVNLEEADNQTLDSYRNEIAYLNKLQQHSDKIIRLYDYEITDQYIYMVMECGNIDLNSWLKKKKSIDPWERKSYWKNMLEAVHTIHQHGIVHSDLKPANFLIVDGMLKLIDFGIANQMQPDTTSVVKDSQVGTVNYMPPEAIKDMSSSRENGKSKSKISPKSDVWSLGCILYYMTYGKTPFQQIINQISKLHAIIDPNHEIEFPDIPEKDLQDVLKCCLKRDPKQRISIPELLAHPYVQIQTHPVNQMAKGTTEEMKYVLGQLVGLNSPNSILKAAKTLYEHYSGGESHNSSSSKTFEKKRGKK

[12] = biological target: Ephrin type-B receptor 3 (Homo sapiens) (UniProt P54753); assay: Inhibition of human EPH-B3 assessed as remaining activity at 10 uM in presence of ATP by radiometric kinase assay relative to control
[13] = Toxicity in Emu-Myc driven transgenic mouse transplant model of B-cell lymphoma assessed as reduction in weight of thymus at 150 mg/kg, po administered for 9 days; format: organism-based; details: in vivo, 216 h, time 9 day
[14] = biological target: Inhibitor of nuclear factor kappa-B kinase subunit epsilon (Homo sapiens) (UniProt Q14164); assay: Inhibition of human IKKe assessed as remaining activity at 10 uM in presence of ATP by radiometric kinase assay relative to control
Inhibitor of nuclear factor kappa-B kinase subunit epsilon (Homo sapiens), sequence (Q14164 whole entry): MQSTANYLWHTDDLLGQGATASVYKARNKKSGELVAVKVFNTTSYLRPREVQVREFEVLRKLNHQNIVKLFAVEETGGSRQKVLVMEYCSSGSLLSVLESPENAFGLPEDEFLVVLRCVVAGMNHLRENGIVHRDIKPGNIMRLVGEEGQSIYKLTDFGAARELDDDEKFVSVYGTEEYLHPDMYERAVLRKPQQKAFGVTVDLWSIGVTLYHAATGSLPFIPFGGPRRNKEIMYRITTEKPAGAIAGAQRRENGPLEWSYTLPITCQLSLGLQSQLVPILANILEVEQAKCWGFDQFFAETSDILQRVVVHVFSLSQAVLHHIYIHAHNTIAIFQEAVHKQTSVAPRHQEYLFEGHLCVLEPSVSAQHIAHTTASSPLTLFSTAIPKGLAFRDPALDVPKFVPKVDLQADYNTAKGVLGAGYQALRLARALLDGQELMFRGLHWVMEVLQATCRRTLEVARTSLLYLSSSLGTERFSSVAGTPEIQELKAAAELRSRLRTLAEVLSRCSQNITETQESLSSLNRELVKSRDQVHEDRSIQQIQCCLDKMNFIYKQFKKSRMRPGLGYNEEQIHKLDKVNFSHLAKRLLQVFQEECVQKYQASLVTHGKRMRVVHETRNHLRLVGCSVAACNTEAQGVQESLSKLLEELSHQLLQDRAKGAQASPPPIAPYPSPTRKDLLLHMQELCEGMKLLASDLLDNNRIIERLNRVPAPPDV

[15] = biological target: NUAK family SNF1-like kinase 1 (Homo sapiens) (UniProt O60285); assay: Inhibition of human NUAK1 assessed as remaining activity at 10 uM in presence of ATP by radiometric kinase assay relative to control
HT-29 [16] = assay: Induction of apoptosis in human HT-29 cells assessed as increased in cleaved PARP in presence of gemcitabine by Western blotting analysis; format: functional, cell-based
[17] = biological target: Eukaryotic elongation factor 2 kinase (Homo sapiens) (UniProt O00418); assay: Inhibition of human EF2K assessed as remaining activity at 10 uM in presence of ATP by radiometric kinase assay relative to control
[18] = biological target: Dual specificity mitogen-activated protein kinase kinase 2 (Homo sapiens) (UniProt P36507); assay: Inhibition of human MKK2 assessed as remaining activity at 10 uM in presence of ATP by radiometric kinase assay relative to control
Dual specificity mitogen-activated protein kinase kinase 2 (Homo sapiens), sequence (P36507 whole entry): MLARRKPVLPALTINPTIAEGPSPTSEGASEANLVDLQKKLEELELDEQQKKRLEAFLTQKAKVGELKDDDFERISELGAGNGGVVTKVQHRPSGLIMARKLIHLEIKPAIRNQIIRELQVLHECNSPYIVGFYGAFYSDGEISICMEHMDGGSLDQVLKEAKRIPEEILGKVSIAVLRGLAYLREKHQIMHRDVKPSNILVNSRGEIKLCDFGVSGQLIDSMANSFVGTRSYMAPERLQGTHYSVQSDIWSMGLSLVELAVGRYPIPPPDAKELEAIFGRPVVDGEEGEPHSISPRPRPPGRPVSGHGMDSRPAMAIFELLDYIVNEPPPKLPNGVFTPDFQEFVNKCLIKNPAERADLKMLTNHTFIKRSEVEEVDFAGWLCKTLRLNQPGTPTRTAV

[19] = biological target: Protein kinase C gamma type (Homo sapiens) (UniProt P05129); assay: Inhibition of human PKC gamma assessed as remaining activity at 10 uM in presence of ATP by radiometric kinase assay relative to control
[20] = biological target: Serine/threonine-protein kinase tousled-like 1 (Homo sapiens) (UniProt Q9UKI8); assay: Inhibition of human TLK1 assessed as remaining activity at 10 uM in presence of ATP by radiometric kinase assay relative to control
[21] = Toxicity in Emu-Myc driven transgenic mouse transplant model of B-cell lymphoma assessed as change in body weight at 150 mg/kg, po administered for 9 days; format: organism-based; details: in vivo, 216 h, time 9 day
[22] = biological target: Aurora kinase B (Homo sapiens) (UniProt Q96GD4); assay: Inhibition of human AuroraB assessed as remaining activity at 10 uM in presence of ATP by radiometric kinase assay relative to control
Aurora kinase B (Homo sapiens), sequence (Q96GD4 whole entry): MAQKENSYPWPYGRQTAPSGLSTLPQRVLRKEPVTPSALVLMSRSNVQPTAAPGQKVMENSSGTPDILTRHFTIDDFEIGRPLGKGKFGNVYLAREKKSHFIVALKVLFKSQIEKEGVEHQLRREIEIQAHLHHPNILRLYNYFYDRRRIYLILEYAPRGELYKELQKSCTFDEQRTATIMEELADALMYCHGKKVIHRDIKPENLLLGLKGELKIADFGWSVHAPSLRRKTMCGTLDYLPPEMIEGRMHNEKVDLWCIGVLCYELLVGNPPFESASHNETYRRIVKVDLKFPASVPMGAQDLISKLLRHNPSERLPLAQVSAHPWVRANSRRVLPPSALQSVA

HT-29 [23] = assay: Induction of cell cycle arrest in etoposide induced human HT-29 cells assessed as decrease in accumulation of cells at G2/M phase at 1 to 5 uM incubated for 24 hrs by BrdU and PI staining based flow cytometry analysis; format: functional; details: dose 1-5 µM; in short: as §1
[24] = biological target: Dual specificity tyrosine-phosphorylation-regulated kinase 2 (Homo sapiens) (UniProt Q92630); assay: Inhibition of human DYRK2 assessed as remaining activity at 10 uM in presence of ATP by radiometric kinase assay relative to control
Dual specificity tyrosine-phosphorylation-regulated kinase 2 (Homo sapiens), sequence (Q92630 whole entry): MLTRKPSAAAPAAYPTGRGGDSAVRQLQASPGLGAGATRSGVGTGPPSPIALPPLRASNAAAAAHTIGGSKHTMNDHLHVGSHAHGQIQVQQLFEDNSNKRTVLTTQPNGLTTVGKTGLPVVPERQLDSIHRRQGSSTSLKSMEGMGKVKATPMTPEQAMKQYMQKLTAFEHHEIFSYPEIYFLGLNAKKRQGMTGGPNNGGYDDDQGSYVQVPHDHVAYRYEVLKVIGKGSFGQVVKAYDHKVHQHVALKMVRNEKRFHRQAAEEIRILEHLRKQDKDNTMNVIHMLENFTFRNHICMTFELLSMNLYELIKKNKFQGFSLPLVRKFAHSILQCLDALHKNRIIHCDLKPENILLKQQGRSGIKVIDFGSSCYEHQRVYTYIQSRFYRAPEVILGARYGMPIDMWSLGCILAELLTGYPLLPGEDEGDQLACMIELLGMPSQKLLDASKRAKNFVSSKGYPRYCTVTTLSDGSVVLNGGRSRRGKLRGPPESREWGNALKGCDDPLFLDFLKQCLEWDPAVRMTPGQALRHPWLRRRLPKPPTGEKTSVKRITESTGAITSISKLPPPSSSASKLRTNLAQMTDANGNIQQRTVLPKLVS

[25] = biological target: MAP kinase-activated protein kinase 3 (Homo sapiens) (UniProt Q16644); assay: Inhibition of human MAPKAP-K3 assessed as remaining activity at 10 uM in presence of ATP by radiometric kinase assay relative to control
[26] = biological target: Insulin receptor (Homo sapiens) (UniProt P06213); assay: Inhibition of human IR assessed as remaining activity at 10 uM in presence of ATP by radiometric kinase assay relative to control
[27] = biological target: Serine/threonine-protein kinase pim-3 (Homo sapiens) (UniProt Q86V86); assay: Inhibition of human PIM3 assessed as remaining activity at 10 uM in presence of ATP by radiometric kinase assay relative to control
[28] = biological target: Serine/threonine-protein kinase MARK2 (Homo sapiens) (UniProt Q7KZI7); assay: Inhibition of human MARK2 assessed as remaining activity at 10 uM in presence of ATP by radiometric kinase assay relative to control
[29] = biological target: Serine/threonine-protein kinase PAK 5 (Homo sapiens) (UniProt Q9P286); assay: Inhibition of human PAK5 assessed as remaining activity at 10 uM in presence of ATP by radiometric kinase assay relative to control

## N#Cc1cnc(Nc2cc(NC[C@H]3CNCCO3)c(C(F)(F)F)cn2)cn1 [SRA-737]
[1]
  Activity: 54%
[2]
  Activity: 91%
[3]
  Activity: 92%
Mus musculus
  Activity: Active
[4]
  AUC(0-inf): 223 µM·h
[5]
  Activity: 62%
[6]
  Activity: 107%
HT-29 [7]
  Activity: Active
[8]
  Activity: 82%
[9]
  IC50: 3.47 µM
[10]
  Activity: 120%
[11]
  Activity: 36%
[12]
  Activity: 93%
[13]
  Activity: Toxic
[14]
  Activity: 102%
[15]
  Activity: 6%
HT-29 [16]
  Activity: Active
[17]
  Activity: 98%
[18]
  Activity: 61%
[19]
  Activity: 87%
[20]
  Activity: 59%
[21]
  Activity: Non-Toxic
[22]
  Activity: 26%
HT-29 [23]
  Activity: Active
[24]
  Activity: 61%
[25]
  Activity: 114%
[26]
  Activity: 102%
[27]
  Activity: 36%
[28]
  Activity: 21%
[29]
  Activity: 70%
